The source of these data is ChEMBL document CHEMBL5154713, “Illuminating a Dark Kinase: Structure-Guided Design, Synthesis, and Evaluation of a Potent Nek1 Inhibitor and Its Effects on the Embryonic Zebrafish Pronephros” (J Med Chem, 2022).

Data set [1] in a line: Toxicity in wild-type Zebrafish embryos assessed as effect on ordinary heartbeat at 0.05 to 30 uM measured upto 120 hrs. Set-up: species or system Danio rerio. The note with it: in vivo, dose 0.05-30 µM. The procedure, abridged:
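Wild-type embryos, 15 per group with intact chorions, dosed at 6 hpf with 0.05–30 μM final concentrations in E3, diluted from a DMSO stock. Survival checked every 24 h by heartbeat over 120 h, and phenotypes assessed visually. At least triplicate, 5 replicates at 30 μM.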

The target in data set [2] is Phosphatidylinositol 4,5-bisphosphate 3-kinase catalytic subunit gamma isoform (Homo sapiens) (UniProt P48736). The experiment in a line: Inhibition of human full length PI3Kgamma assessed as residual activity at 1 uM using phosphatidylinositol-4, 5-bisphosphate as substrate incubated for 40 mins in presence of ATP by HTRF assay relative to control.
The target of data set [3] is Protein-tyrosine kinase 6 (Homo sapiens) (UniProt Q13882). The experiment in a line: Inhibition of recombinant full length human BRK assessed as residual activity at 1 uM using poly(Glu, Tyr) 4:1 as substrate incubated for 40 mins in presence of [gamma-33ATP] by scintillation counting based radiometry assay relative to control. A digest of the protocol: (§1)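 Commercial radiometric panel of 50 kinases. Each recombinant human kinase was tested at a single compound concentration of 1 μM. ATP was set within 15 μM of the apparent Km for ATP for each kinase. Residual activity is relative to control and is the mean of two independent experiments.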

Data set [4] deals with Calcium/calmodulin-dependent protein kinase type 1G (Homo sapiens) (UniProt Q96NX5). The experiment in a line: Inhibition of recombinant full length human CaMK1gamma assessed as residual activity at 1 uM using KKLRRTLSFAEPG as substrate incubated for 40 mins in presence of [gamma-33ATP] by radiometric scintillation counting analysis relative to control. A digest of the protocol:
as §1

The target in data set [5] is Protein kinase C eta type (Homo sapiens) (UniProt P24723). Nature of the data set: Inhibition of recombinant human full length PKCeta (2 to end residues) assessed as residual activity at 1 uM using ERMRPRKRQGSVRRRV as substrate incubated for 40 mins in presence of [gamma-33P]-ATP by scintillation counting method relative to control. The procedure, abridged:
as §1

For data set [6], the target named is Serine/threonine-protein kinase Nek3 (Homo sapiens) (UniProt P51956). Nature of the data set: Inhibition of recombinant full-length human NEK3 assessed as residual activity at 1 uM using myelin basic protein as substrate measured after 40 mins in presence of [gamma33P]ATP by radiometric scintillation counting method relative to control. A digest of the protocol:
as §1

The target of data set [7] is Serine/threonine-protein kinase Nek6 (Homo sapiens) (UniProt Q9HC98). The experiment in a line: Inhibition of human NEK6 (2 to end residues) assessed as residual activity at 1 uM using FLAKSFGSPNRAYKK as substrate incubated for 40 mins in presence of [gamma 33P]-ATP by radiometric scintillation counting assay relative to control. A digest of the protocol:
as §1

Data set [8] addresses Serine-protein kinase ATM (Homo sapiens) (UniProt Q13315). The experiment in a line: Inhibition of human full length recombinant ATM assessed as residual activity at 1 uM using GST-cMyc-p53 as substrate incubated for 40 mins in presence of ATP by HTRF assay relative to control. In general terms: TR-FRET usually uses a lanthanide donor and a delayed reading to cut background.

Data set [9] has as its target T1, Serine/threonine-protein kinase Nek1 (Homo sapiens) (UniProt Q96PY6).
T1 sequence (whole entry): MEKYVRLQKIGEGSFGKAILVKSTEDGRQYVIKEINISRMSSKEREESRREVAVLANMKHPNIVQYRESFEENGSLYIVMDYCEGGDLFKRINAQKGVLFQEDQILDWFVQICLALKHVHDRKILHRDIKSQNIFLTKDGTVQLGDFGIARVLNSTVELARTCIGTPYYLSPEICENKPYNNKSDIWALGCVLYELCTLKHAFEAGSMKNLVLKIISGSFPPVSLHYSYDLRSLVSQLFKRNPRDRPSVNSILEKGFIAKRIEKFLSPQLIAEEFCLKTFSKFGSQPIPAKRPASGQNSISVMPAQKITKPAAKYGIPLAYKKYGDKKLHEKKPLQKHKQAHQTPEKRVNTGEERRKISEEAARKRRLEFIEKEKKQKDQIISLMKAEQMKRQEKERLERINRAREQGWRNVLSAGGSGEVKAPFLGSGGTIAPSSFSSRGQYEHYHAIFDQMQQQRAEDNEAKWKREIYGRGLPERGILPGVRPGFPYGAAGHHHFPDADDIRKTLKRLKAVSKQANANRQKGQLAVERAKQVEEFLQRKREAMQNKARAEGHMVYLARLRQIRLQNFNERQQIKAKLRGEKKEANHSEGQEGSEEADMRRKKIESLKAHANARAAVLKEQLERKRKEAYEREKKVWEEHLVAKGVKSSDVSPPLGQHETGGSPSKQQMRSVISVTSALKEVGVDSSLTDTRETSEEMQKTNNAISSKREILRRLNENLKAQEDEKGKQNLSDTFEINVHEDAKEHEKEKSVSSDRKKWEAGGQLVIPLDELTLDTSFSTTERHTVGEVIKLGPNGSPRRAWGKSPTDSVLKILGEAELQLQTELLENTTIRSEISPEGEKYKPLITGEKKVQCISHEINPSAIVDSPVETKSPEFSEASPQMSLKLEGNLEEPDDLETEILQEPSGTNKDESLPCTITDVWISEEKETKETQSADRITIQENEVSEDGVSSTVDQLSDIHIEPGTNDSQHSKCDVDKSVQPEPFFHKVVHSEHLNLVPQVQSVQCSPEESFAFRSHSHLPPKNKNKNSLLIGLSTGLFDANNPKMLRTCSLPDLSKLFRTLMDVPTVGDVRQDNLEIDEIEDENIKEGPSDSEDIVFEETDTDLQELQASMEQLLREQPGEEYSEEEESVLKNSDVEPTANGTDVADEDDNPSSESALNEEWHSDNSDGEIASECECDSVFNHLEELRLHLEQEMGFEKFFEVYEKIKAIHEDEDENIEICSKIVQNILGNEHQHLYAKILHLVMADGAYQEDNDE
Nature of the data set: Inhibition of human recombinant NEK1 (1 to 505 residues) assessed as residual activity at 1 uM using RLGRDKYKTLRQIRQ as substrate incubated for 40 mins in presence of [gamma-33P]-ATP by radiometric scintillation counting assay relative to control. The procedure, abridged:
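Eurofins KinaseProfiler radiometric panel, compound at 1 μM, ATP at 10 μM or within 15 μM of apparent Km. For Nek1 (1−505): 8 mM MOPS pH 7.0, 0.2 mM EDTA, 250 μM peptide, 10 mM Mg acetate, [γ-33P]-ATP, 40 min at room temperature. Stopped with 0.5% phosphoric acid, filtermat spotting, scintillation counting. Mean of two independent experiments.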

The structures appear in SMILES notation. Some results are limits rather than exact numbers.

Protein-tyrosine kinase 6 (Homo sapiens), sequence (Q13882 whole entry, looked up): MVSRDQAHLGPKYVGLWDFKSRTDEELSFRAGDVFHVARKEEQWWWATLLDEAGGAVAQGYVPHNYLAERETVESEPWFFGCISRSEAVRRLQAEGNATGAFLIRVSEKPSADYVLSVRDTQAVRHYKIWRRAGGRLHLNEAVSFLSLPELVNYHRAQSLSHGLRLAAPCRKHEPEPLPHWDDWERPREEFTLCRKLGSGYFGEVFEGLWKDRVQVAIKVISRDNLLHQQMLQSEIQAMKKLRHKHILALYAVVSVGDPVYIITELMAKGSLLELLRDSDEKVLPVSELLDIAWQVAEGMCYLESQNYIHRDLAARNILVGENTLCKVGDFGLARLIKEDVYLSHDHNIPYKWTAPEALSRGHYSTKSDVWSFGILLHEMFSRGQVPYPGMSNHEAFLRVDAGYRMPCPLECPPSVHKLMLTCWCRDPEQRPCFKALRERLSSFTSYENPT
Serine-protein kinase ATM (Homo sapiens), sequence (Q13315 whole entry): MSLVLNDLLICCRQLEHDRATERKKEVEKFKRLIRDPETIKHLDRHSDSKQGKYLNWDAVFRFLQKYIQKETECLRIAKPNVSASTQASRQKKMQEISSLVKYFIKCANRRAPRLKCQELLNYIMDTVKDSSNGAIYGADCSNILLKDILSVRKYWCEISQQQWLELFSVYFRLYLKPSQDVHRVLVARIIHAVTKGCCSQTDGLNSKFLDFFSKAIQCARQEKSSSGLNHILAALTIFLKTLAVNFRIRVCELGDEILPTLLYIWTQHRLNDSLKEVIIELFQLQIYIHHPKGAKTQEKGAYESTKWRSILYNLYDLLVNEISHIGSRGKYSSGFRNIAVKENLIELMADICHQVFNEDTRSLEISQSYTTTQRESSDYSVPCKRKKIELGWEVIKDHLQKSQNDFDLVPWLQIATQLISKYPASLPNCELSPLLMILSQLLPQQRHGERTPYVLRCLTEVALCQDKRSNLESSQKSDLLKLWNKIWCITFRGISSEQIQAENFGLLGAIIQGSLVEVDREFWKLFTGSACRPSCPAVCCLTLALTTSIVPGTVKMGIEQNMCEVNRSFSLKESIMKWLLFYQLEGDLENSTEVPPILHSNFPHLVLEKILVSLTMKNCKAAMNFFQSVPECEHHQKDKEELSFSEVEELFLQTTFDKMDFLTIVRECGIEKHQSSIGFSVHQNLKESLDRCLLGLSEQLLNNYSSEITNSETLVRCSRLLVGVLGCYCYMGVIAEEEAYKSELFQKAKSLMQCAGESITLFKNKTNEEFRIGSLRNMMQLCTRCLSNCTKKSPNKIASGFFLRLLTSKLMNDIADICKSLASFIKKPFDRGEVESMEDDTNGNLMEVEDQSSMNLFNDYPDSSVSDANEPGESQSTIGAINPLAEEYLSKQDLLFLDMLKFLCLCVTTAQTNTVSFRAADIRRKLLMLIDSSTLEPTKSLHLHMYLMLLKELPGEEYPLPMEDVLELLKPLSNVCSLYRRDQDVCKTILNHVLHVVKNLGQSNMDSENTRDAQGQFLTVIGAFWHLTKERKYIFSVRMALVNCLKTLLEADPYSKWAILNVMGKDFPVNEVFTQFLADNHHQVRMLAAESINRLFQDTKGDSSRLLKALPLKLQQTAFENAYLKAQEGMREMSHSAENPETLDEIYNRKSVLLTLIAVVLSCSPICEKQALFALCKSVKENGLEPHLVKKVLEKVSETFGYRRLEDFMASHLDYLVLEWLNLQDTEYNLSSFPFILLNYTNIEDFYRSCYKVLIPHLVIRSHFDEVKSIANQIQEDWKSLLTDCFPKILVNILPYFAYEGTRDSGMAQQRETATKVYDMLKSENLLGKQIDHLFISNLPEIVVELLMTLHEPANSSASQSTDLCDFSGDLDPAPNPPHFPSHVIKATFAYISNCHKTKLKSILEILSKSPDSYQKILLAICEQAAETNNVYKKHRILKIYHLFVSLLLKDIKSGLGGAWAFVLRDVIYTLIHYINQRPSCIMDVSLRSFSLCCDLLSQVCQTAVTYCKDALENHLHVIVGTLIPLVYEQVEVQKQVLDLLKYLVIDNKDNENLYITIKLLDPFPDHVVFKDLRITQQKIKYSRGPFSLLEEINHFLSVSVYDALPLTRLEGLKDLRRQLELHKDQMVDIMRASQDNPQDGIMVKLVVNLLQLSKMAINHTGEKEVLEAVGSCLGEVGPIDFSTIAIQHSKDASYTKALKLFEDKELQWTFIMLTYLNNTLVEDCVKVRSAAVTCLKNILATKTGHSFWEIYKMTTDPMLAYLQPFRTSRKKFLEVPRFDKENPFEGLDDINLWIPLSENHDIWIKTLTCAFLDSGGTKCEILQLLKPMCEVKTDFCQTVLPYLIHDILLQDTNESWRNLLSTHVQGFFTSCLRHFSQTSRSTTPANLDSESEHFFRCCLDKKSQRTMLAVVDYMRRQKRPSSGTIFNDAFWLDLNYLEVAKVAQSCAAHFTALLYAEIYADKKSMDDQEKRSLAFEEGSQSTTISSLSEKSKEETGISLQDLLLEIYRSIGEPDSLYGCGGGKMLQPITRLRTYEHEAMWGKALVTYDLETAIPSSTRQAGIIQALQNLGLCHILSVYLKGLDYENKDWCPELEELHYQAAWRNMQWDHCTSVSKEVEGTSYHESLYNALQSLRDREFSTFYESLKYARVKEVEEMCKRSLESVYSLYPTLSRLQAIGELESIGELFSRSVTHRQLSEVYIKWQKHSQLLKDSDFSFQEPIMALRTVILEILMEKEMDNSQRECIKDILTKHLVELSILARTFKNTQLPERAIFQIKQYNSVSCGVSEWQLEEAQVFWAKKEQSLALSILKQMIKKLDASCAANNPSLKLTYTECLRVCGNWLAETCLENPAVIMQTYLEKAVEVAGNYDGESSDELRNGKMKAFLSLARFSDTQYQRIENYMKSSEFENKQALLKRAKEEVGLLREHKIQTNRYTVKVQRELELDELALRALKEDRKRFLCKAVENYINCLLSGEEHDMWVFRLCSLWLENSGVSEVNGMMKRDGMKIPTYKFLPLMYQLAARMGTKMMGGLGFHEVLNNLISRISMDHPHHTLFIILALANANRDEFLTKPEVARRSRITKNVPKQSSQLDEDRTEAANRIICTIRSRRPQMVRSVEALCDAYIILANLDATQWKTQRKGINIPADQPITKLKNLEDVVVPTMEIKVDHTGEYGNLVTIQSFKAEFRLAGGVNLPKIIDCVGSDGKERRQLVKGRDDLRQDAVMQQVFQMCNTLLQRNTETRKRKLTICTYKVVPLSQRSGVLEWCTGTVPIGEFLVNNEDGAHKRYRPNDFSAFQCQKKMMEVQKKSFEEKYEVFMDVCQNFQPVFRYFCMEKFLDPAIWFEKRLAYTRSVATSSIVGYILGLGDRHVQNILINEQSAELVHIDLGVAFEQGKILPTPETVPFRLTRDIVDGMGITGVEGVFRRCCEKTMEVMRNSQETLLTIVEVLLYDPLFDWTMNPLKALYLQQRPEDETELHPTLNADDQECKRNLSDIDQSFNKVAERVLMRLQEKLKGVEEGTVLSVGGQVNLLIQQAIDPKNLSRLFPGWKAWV
Calcium/calmodulin-dependent protein kinase type 1G (Homo sapiens), sequence (Q96NX5 whole entry): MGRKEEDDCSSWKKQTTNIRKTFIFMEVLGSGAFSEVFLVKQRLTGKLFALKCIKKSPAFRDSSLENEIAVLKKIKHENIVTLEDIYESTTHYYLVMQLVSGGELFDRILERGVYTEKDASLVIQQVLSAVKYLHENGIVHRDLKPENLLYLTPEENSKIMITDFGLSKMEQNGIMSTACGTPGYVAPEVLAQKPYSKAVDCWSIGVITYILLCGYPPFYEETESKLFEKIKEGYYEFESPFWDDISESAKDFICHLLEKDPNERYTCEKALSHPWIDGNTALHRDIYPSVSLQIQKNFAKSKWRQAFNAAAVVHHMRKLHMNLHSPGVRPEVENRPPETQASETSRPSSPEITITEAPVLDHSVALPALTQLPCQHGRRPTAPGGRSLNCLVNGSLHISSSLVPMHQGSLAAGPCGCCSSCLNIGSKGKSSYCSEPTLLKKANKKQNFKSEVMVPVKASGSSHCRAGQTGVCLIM
Serine/threonine-protein kinase Nek6 (Homo sapiens), sequence (Q9HC98 whole entry): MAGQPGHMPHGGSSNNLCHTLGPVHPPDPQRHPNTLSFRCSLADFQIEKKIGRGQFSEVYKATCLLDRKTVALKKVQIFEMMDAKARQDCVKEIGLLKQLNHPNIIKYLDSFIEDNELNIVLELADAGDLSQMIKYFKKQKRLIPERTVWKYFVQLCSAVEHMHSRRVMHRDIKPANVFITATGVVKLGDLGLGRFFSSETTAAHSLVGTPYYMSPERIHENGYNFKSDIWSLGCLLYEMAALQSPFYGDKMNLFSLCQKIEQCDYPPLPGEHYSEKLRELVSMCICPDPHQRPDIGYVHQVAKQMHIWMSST
Protein kinase C eta type (Homo sapiens), sequence (P24723 whole entry): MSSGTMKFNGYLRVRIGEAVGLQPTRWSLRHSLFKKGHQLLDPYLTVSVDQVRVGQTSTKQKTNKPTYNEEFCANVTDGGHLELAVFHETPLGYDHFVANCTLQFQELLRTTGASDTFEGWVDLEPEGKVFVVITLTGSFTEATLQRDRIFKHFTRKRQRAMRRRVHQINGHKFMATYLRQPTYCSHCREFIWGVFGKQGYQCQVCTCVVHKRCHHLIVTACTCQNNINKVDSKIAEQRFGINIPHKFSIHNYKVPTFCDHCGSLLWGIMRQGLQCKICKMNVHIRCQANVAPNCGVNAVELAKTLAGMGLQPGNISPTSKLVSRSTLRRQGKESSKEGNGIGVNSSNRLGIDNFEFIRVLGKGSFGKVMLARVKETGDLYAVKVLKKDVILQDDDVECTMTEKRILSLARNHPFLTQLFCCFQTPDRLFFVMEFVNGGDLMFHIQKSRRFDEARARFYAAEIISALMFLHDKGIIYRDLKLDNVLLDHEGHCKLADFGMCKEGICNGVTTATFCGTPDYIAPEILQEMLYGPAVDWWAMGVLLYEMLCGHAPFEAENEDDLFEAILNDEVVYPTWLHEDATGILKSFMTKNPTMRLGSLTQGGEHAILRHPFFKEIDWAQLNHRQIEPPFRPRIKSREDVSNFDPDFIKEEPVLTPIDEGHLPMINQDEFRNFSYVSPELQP

For the compound `O=S(=O)(N[C@@H](CO)Cc1c[nH]c2ccccc12)c1ccc(-c2ccnc3[nH]ccc23)cc1`, the Activity result in data set [1] is “Non-Toxic”; in [2] it was more than 75%; in [3], more than 75%; in data set [4], more than 75%; in [5], more than 75%; in data set [6], more than 75%. Further, the Activity in data set [7] is more than 75%; in data set [8], more than 75%; in [9], 4%.
